The subject of assay [1] is MDA-MB-435. In words: Inhibition of LCC6-WT-human breast carcinoma cell line growth was determined at 10 uM. In kind it is functional.
Assay [2] has as its system MDA-MB-435. In words: Cytotoxicity against paclitaxel resistant LCC6-MDR-MDR1 transfected cell line. In kind it is functional, cell-based. Particulars: Homo sapiens.
The test system of assay [3] is MDA-MB-435. In words: Inhibition of LCC6-MDR-MDR1 transfected cell line growth was determined at 10 uM. In kind it is functional. Conditions: Homo sapiens.
Assay [4] deals with MDA-MB-435. In words: Cytotoxicity against paclitaxel sensitive LCC6-WT-human breast carcinoma cell line. In kind it is functional, cell-based.
The subject of assay [5] is MDA-MB-435. Nature of the assay: Inhibitory concentration against LCC6-MDR human breast cancer cell line. In kind it is functional, cell-based. The essentials:
(§1)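 Paclitaxel was tested against MDR1-transfected LCC6-MDR cells while co-administered with each reversal agent at fixed concentrations (four levels overall). Paclitaxel IC50 was determined under each condition. Percent IC50 reduction, taken as reversal activity, was calculated relative to paclitaxel alone.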

Assay [6] concerns MDA-MB-435. In words: Percent reduction of inhibitory concentration against LCC6-MDR human breast cancer cell line at 5 uM concentration. In kind it is functional. Conditions: for Reduction: in the assay text read “at 1 uM concentration” for “at 5 uM concentration”. Summed up:
as §1

Assay [7] concerns MDA-MB-435. Nature of the assay: Inhibition of LCC6-MDR human breast carcinoma cell line growth was determined at 1 uM; No growth inhibition. In kind it is functional, cell-based.
Assay [8] concerns MDA-MB-435. In words: Inhibition of LCC6-MDR human breast carcinoma cell line growth was determined at 5 uM; No growth inhibition. In kind it is functional, cell-based.
Assay [9] deals with MDA-MB-435. Nature of the assay: Reversal activity against LCC6-MDR human breast carcinoma cell line. In kind it is functional. Summed up: as §1
Assay [10] concerns MDA-MB-435. Nature of the assay: Percent reduction of inhibitory concentration against LCC6-MDR human breast cancer cell line at 1 uM concentration.

Several values for one entry are separate records, joined by “and”; a condition that tells them apart may be missing. Equal entries are not always repeated. Some results are limits rather than exact numbers.

Regarding `O=S(=O)(c1ccc2ccccc2c1)N(CCCCNc1ccnc2cc(Cl)ccc12)Cc1ccccc1`, the inhibition at 10 µM amounted to 6% with MDA-MB-435 [1] and 3% in the assay with MDA-MB-435 [3]. The IC50 with MDA-MB-435 [2] and in the assay with MDA-MB-435 [4] was greater than 10 µM in each case.

On to `CC(=O)O[C@H]1C(=O)[C@@]2(C)[C@H]([C@H](OC(=O)c3ccccc3)[C@]3(O)C[C@H](OC(=O)[C@H](O)[C@@H](NC(=O)c4ccccc4)c4ccccc4)C(C)=C1C3(C)C)[C@]1(OC(C)=O)CO[C@@H]1C[C@@H]2O` [PACLITAXEL], for which the IC50 in the assay on MDA-MB-435 [2] worked out at 0.612 µM; with MDA-MB-435 [5] it was 0.49 µM; with MDA-MB-435 [4] it was 0.008 µM. Further, in the assay on MDA-MB-435 [6], the IC50 reduction worked out at 0%.

As for `CC(=O)O[C@H]1C(=O)[C@@]2(C)C([C@H](OC(=O)c3ccccc3)[C@]3(O)C[C@H](OC(=O)[C@H](O)[C@@H](NC(=O)c4ccccc4)c4ccccc4)C(C)=C1C3(C)C)[C@]1(OC(C)=O)CO[C@@H]1C[C@@H]2O.O=S(=O)(c1ccc2ccccc2c1)N(CCCCNc1ccnc2cc(Cl)ccc12)Cc1ccccc1` (some centres undefined) [listing 1 of 2 here], the inhibition entry in the assay on MDA-MB-435 [7] and with MDA-MB-435 [8] was “No inhibition” throughout.

Turning to `CC(=O)O[C@H]1C(=O)[C@@]2(C)C([C@H](OC(=O)c3ccccc3)[C@]3(O)C[C@H](OC(=O)[C@H](O)[C@@H](NC(=O)c4ccccc4)c4ccccc4)C(C)=C1C3(C)C)[C@]1(OC(C)=O)CO[C@@H]1C[C@@H]2O.O=S(=O)(c1ccc2ccccc2c1)N(CCCCCCNc1ccnc2cc(Cl)ccc12)Cc1ccccc1` (some centres undefined) [listing 1 of 2 here], the inhibition result in the assay with MDA-MB-435 [7] and with MDA-MB-435 [8] was “No inhibition” in each case.

Turning to `CC(=O)O[C@H]1C(=O)[C@@]2(C)C([C@H](OC(=O)c3ccccc3)[C@]3(O)C[C@H](OC(=O)[C@H](O)[C@@H](NC(=O)c4ccccc4)c4ccccc4)C(C)=C1C3(C)C)[C@]1(OC(C)=O)CO[C@@H]1C[C@@H]2O.O=S(=O)(c1ccc2ccccc2c1)N(CCCCNc1ccnc2cc(Cl)ccc12)Cc1ccccc1` (some centres undefined) [listing 2 of 2 here], in the assay on MDA-MB-435 [6], the IC50 reduction is 99% and the Reduction is recorded as 70%.

With `COc1cc(NC(C)CCCNS(=O)(=O)c2ccc3ccccc3c2)c2ncccc2c1` (centres undefined), the figures for the inhibition at 10 µM in the assay with MDA-MB-435 [1] and with MDA-MB-435 [3] were 16% and 8%, respectively. Moreover, the IC50 in the assay on MDA-MB-435 [2] and with MDA-MB-435 [4] was greater than 10 µM each time.

On to `CC(=O)O[C@H]1C(=O)[C@@]2(C)C([C@H](OC(=O)c3ccccc3)[C@]3(O)C[C@H](OC(=O)[C@H](O)[C@@H](NC(=O)c4ccccc4)c4ccccc4)C(C)=C1C3(C)C)[C@]1(OC(C)=O)CO[C@@H]1C[C@@H]2O.COc1cc(NC(C)CCCN(Cc2ccccc2)S(=O)(=O)c2ccc3ccccc3c2)c2ncccc2c1` (some centres undefined) [listing 1 of 2 here], for which the inhibition result in the assay with MDA-MB-435 [7] and in the assay on MDA-MB-435 [8] was “No inhibition” each time.

For the compound `CC(=O)O[C@H]1C(=O)[C@@]2(C)C([C@H](OC(=O)c3ccccc3)[C@]3(O)C[C@H](OC(=O)[C@H](O)[C@@H](NC(=O)c4ccccc4)c4ccccc4)C(C)=C1C3(C)C)[C@]1(OC(C)=O)CO[C@@H]1C[C@@H]2O.O=S(=O)(c1ccc2ccccc2c1)N(CCCCCCNc1ccnc2cc(Cl)ccc12)Cc1ccccc1` (some centres undefined) [listing 2 of 2 here], the IC50 reduction in the assay with MDA-MB-435 [6] was 99% and 54% and 39%. In the assay on MDA-MB-435 [9], the Reversal activity worked out at 99%.

Regarding `CC(=O)O[C@H]1C(=O)[C@@]2(C)C([C@H](OC(=O)c3ccccc3)[C@]3(O)C[C@H](OC(=O)[C@H](O)[C@@H](NC(=O)c4ccccc4)c4ccccc4)C(C)=C1C3(C)C)[C@]1(OC(C)=O)CO[C@@H]1C[C@@H]2O.COc1cc(NC(C)CCCNS(=O)(=O)c2ccc3ccccc3c2)c2ncccc2c1` (some centres undefined) [listing 1 of 2 here], the inhibition result in the assay on MDA-MB-435 [7] and in the assay on MDA-MB-435 [8] was “No inhibition” each time.

In turn, `CC(=O)O[C@H]1C(=O)[C@@]2(C)C([C@H](OC(=O)c3ccccc3)[C@]3(O)C[C@H](OC(=O)[C@H](O)[C@@H](NC(=O)c4ccccc4)c4ccccc4)C(C)=C1C3(C)C)[C@]1(OC(C)=O)CO[C@@H]1C[C@@H]2O.COc1cc(NC(C)CCCN(Cc2ccccc2)S(=O)(=O)c2ccc3ccccc3c2)c2ncccc2c1` (some centres undefined) [listing 2 of 2 here] yielded an IC50 reduction in the assay with MDA-MB-435 [6] of 96%. Moreover, the Reduction in the assay with MDA-MB-435 [10] was 55%.

For the compound `CC(=O)O[C@H]1C(=O)[C@@]2(C)C([C@H](OC(=O)c3ccccc3)[C@]3(O)C[C@H](OC(=O)[C@H](O)[C@@H](NC(=O)c4ccccc4)c4ccccc4)C(C)=C1C3(C)C)[C@]1(OC(C)=O)CO[C@@H]1C[C@@H]2O.COc1cc(NC(C)CCCNS(=O)(=O)c2ccc3ccccc3c2)c2ncccc2c1` (some centres undefined) [listing 2 of 2 here], in the assay on MDA-MB-435 [6], the IC50 reduction stood at 97% and the Reduction worked out at 36%.

With `O=S(=O)(c1ccc2ccccc2c1)N(CCCCCCNc1ccnc2cc(Cl)ccc12)Cc1ccccc1`, the IC50 in the assay on MDA-MB-435 [2] was determined as 2 µM; in the assay with MDA-MB-435 [4], 1.7 µM.

For the compound `COc1cc(NC(C)CCCN(Cc2ccccc2)S(=O)(=O)c2ccc3ccccc3c2)c2ncccc2c1` (centres undefined), the inhibition at 10 µM was 0% in the assay with MDA-MB-435 [1] and 8% in the assay on MDA-MB-435 [3]. Also, the IC50 in the assay on MDA-MB-435 [2] and in the assay on MDA-MB-435 [4] was greater than 10 µM in each case.

(Values after ChEMBL document CHEMBL1133953, “Modulation of human mammary cell sensitivity to paclitaxel by new quinoline sulfonamides” (Bioorg Med Chem Lett, 2001).)
